Molecules are shown by their SMILES.

The data set in a line: Toxicity liver stage against HepG2, at 10uM. In kind it is cell-based. More on the design: test concentration 10 uM, cell line HepG2-A16-CD81EGFP. The conditions noted are these: human, HepG2-A16-CD81EGFP cells; read-out: INHIBITION
The procedure, abridged:
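Uninfected HepG2-A16-CD81EGFP cells, 3 × 10^3 per well, 1536-well, plated on prespotted compound at 10 μM final, parasite-free screening media added to match infected plates; puromycin 10 μM positive, DMSO 0.5% negative; run in parallel with 48 h PbLuc assay at 37 °C, 5% CO2; viability by CellTiter-Glo luminescence, normalized to controls.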
For `CN1C(=O)CO[C@H](c2ccc(NC(=O)c3cccc(F)c3)cc2)[C@H]1CO`, the cytotoxicity at 10 µM came out at 10%.

Consider `CCC(Nc1cccc(Oc2ccccn2)c1)C(N)=O` (stereo unspecified), for which the cytotoxicity at 10 µM amounted to 9.55%.

Take `CCc1nnc2n1CCN(Cc1ccc3c(c1)OCCO3)C2`: the cytotoxicity at 10 µM is -6.61%.

On to `COc1ccc(OC)c(-n2cnnc2COC(C)C)c1`, for which the cytotoxicity at 10 µM was -6.57%.

As for `CC(=O)N1CCCC1c1cccc(NCc2ccccc2F)n1` (stereo unspecified), the cytotoxicity at 10 µM was -13.8%.

Consider `COC(=O)N1CCC(NC(=O)N2CCCC2c2ccsc2)CC1` (stereo unspecified), for which the cytotoxicity at 10 µM amounted to 10.5%.

Turning to `O=c1[nH]c(N2CC(O)C2)nc2c1cnn2-c1ccccc1`, the cytotoxicity at 10 µM is 1.92%.

With `Cc1ncc(CN2C[C@H]3CC(OCc4ccccc4)C[C@H]3C2)cn1` (stereo partly specified), the cytotoxicity at 10 µM was -24.3%.

In the case of `C[C@@H]1CN(CC(C)(C)N2CCOCC2)C[C@@]1(O)C1CC1`, the cytotoxicity at 10 µM was 2.93%.

As for `Cc1cc(CN(C2CC2)C(C)C(C)C)no1` (stereo unspecified), the cytotoxicity at 10 µM was 0.519%.

As to `CCCNC(=O)c1sccc1N(C)S(=O)(=O)c1ccc(Cl)cc1`, the cytotoxicity at 10 µM was found to be 9.22%.

In the case of `Cn1ccc(C(=O)NCc2ccccc2CN2CCCCC2)cc1=O`, the cytotoxicity at 10 µM is -2.51%.

Turning to `Cc1nnc(CN2CCOC(c3ccc(Cl)c(Cl)c3)C2)o1` (stereo unspecified), the cytotoxicity at 10 µM was -1.11%.

As to `Cc1cccc(Nc2nccnc2C2CCCN2CC(N)=O)n1` (stereo unspecified), the cytotoxicity at 10 µM is -4.16%.

With `CC(C(=O)NCc1ccnc(N(C)C)c1)n1cncn1` (stereo unspecified), the cytotoxicity at 10 µM is -9.7%.

Regarding `COc1cccc(CN(Cc2ccco2)Cc2cnc(C)n2C)c1`, the cytotoxicity at 10 µM turned out to be 3.65%.

Regarding `CNS(=O)(=O)c1ccc(C(=O)NC2CCOc3ccccc32)o1` (stereo unspecified), the cytotoxicity at 10 µM is -9.26%.

On to `COC[C@@H]1CCC[C@@]12CN(Cc1ccc(C)s1)CCO2`, for which the cytotoxicity at 10 µM worked out at 6.76%.

`COc1ccc(OCCN(C)CCCn2cnc3c(N)ncnc32)cc1`: the cytotoxicity at 10 µM came out at 1.12%.

With `CC(C)n1cc(-c2c(C#N)c(N)nc3c2COCC3)cn1`, the cytotoxicity at 10 µM was 17.2%.

`O=S(=O)(c1cccs1)N1Cc2nc(COCC3CC3)oc2C1`: the cytotoxicity at 10 µM was -109%.

Regarding `Cc1nn(C)c(C)c1C1CCCN1CC(=O)N(C)c1nccs1` (stereo unspecified), the cytotoxicity at 10 µM is -1.32%.

Take `NCC1CCCCN1C(=O)Cc1cccc(Cl)c1` (stereo unspecified): the cytotoxicity at 10 µM was -5.36%.

For `CN1CC(Nc2nc3c(cnn3C(C)(C)C)c(=O)[nH]2)CCC1=O` (stereo unspecified), the cytotoxicity at 10 µM is -4.26%.

For the compound `CCCn1nnnc1CN(C)C(C)c1ccc(C)cc1` (stereo unspecified), the cytotoxicity at 10 µM was -3.21%.

On to `CS(=O)(=O)CCC(=O)NC1(c2cccc(C(F)(F)F)c2)CCC1`, for which the cytotoxicity at 10 µM was -40.1%.

As to `Cc1ccccc1CN(CCO)Cc1ncc[nH]1`, the cytotoxicity at 10 µM is -3.97%.

Turning to `COc1ccccc1-c1ncc(CN2C[C@H](O)[C@@H](N3CCCC3)C2)s1`, the cytotoxicity at 10 µM is -6.34%.

As to `Cc1cc(C)c(OCC(=O)NS(=O)(=O)c2c(C)noc2C)c(C)c1`, the cytotoxicity at 10 µM is -6.64%.

Turning to `Cc1cc(C)n(CCC2CC(=O)Nc3cc4[nH]ncc4cc32)n1` (stereo unspecified), the cytotoxicity at 10 µM was -6.17%.

For `Cc1ccc(-n2ccnc2)c(C(=O)NCCOCC2CCCO2)c1` (stereo unspecified), the cytotoxicity at 10 µM was -139%.

In the case of `C[S+]([O-])CCNC(=O)N1CCN(c2cc(F)ccc2F)CC1` (stereo unspecified), the cytotoxicity at 10 µM was -13.4%.

For the compound `Cn1ccnc1C(NCc1csc(Br)c1)c1ccccc1` (stereo unspecified), the cytotoxicity at 10 µM was -0.12%.

Consider `Cc1cc(C(=O)N2CCC(CCC(=O)NCCN(C)C)CC2)ccc1O`, for which the cytotoxicity at 10 µM is 5.38%.

On to `Fc1ccc(-c2n[nH]cc2-c2ccnc(NCCN3CCCC3)n2)cc1`, for which the cytotoxicity at 10 µM came to 9.05%.

Turning to `CNS(=O)(=O)c1cnccc1N1CCN(C(C)C)CC1`, the cytotoxicity at 10 µM is -2.02%.

With `CC(c1nc(C2CC2)no1)N1CCN(CCCN2CCCC2=O)CC1` (stereo unspecified), the cytotoxicity at 10 µM was -13.4%.

Regarding `COCCOc1ccc(NC(=O)C2CCC2)cn1`, the cytotoxicity at 10 µM was -9.65%.

On to `CCOCC1CN(Cc2cnn(C)c2)Cc2ncn(C)c21` (stereo unspecified), for which the cytotoxicity at 10 µM is -79.2%.

In the case of `Cc1ccc(CCN[C@@H]2c3ccccc3C3(CCNCC3)[C@H]2O)s1`, the cytotoxicity at 10 µM is -2.72%.

Take `Cc1c(C(=O)NCCCS(C)(=O)=O)cccc1-c1ccccn1`: the cytotoxicity at 10 µM is 4.83%.

As to `O=C(Cc1c[nH]c2ccccc12)N1CCC(Nc2cccnc2)CC1`, the cytotoxicity at 10 µM is -26.6%.

As for `COCCn1cnc2ccc(NC(=O)C(C)C)cc2c1=O`, the cytotoxicity at 10 µM is -9.46%.

As for `CCOC(=O)NCCNC(=O)c1cc2ccccc2nc1N1CCCC1`, the cytotoxicity at 10 µM is -7.74%.

As for `C[C@H]1CN(Cc2cnn(C)c2)C[C@@]12CCN(Cc1cccnc1)C2=O`, the cytotoxicity at 10 µM was determined as 8.99%.

For the compound `Cc1cc(N2CCC(O)(CN(C)C(=O)CCN)C2)c2cnccc2n1` (stereo unspecified), the cytotoxicity at 10 µM was -2.06%.

For the compound `CCc1nnc(Nc2cc(C)nc(C3CN(C(=O)C(C)C)CCO3)c2)s1` (stereo unspecified), the cytotoxicity at 10 µM stood at 7.25%.

Turning to `Cc1nn(C)c(Cl)c1CNCCOc1ccc2c(c1)OCO2`, the cytotoxicity at 10 µM was 1.52%.

For `Cc1noc(CN(Cc2cccc(C#N)c2)Cc2ccco2)n1`, the cytotoxicity at 10 µM was found to be 0.554%.

Regarding `N#Cc1cccc(C(=O)N2C[C@H](CO)C[C@H](CN3CCCC3)C2)c1`, the cytotoxicity at 10 µM was -1.04%.

Take `CCOC(=O)N1CCN(C(=O)c2cc(OCC)c3ccoc3c2)CC1`: the cytotoxicity at 10 µM turned out to be 41.5%.

For the compound `CNC(=O)Cc1ccccc1NC(=O)N[C@H]1c2ccccc2C[C@H]1O`, the cytotoxicity at 10 µM is -36.1%.

With `O=S(=O)(c1cccc(Cl)c1)N1CCCC(Cn2cncn2)C1` (stereo unspecified), the cytotoxicity at 10 µM is -7.21%.

`Cc1ccnc(N2CCCC(c3noc(C(C)C)n3)C2)n1` (stereo unspecified): the cytotoxicity at 10 µM is 21.9%.

With `CC[C@@H]1N(Cc2ccc(C)o2)CCC[C@]12CCC(=O)N2CCOC`, the cytotoxicity at 10 µM came out at 10.5%.

Take `CO[C@H]1CC[C@H]2[C@H]1OCCN2C(=O)c1nn(C)c2ccccc12`: the cytotoxicity at 10 µM came to 5.33%.

For `COc1cc(Cl)c(NC(=O)NCCn2cccc2)cc1OC`, the cytotoxicity at 10 µM was -0.473%.

On to `CN(Cc1ccccc1)CC(O)Cn1cnc2ccccc2c1=O` (stereo unspecified), for which the cytotoxicity at 10 µM was -5.02%.

Take `O=C(c1ccco1)N1CCc2ncc(CN3CCOCC3)n2CC1`: the cytotoxicity at 10 µM is -78.7%.

As to `CN(Cc1ccccc1F)C(=O)Cn1cc(NC(=O)C(C)(C)C)cn1`, the cytotoxicity at 10 µM was found to be 5.23%.

Take `C/C(=C\c1ccccc1)CN1CCCC(c2nnc3n2CCNCC3)C1` (stereo unspecified): the cytotoxicity at 10 µM is 6.97%.

As for `CCOc1ncccc1C(=O)NCC(O)c1ccc(F)c(F)c1` (stereo unspecified), the cytotoxicity at 10 µM amounted to 9.45%.

For the compound `Cc1ncccc1NC(=O)[C@@H]1CC[C@@H]2[C@@H](CCN2Cc2cnn(C)c2)O1`, the cytotoxicity at 10 µM was -0.335%.

Take `Cc1nccn1CC1CCCN(C(=O)c2cnn(C)c2)C1` (stereo unspecified): the cytotoxicity at 10 µM is -6.44%.

Take `O=C([C@H]1CCCO1)N1CCc2ncnc(NC3CC3)c2CC1`: the cytotoxicity at 10 µM is -12.6%.

Consider `COc1ccc(OCCc2sc(C3(O)CCCNCC3)nc2C)cc1` (stereo unspecified), for which the cytotoxicity at 10 µM is -14.9%.

With `Cc1noc(C)c1C(=O)N1CCOC2(COCCN(C(C)C)C2)C1` (stereo unspecified), the cytotoxicity at 10 µM is 2.71%.

Regarding `CCC1=N[C@@]2(CC[C@@H]3CN(C(=O)NCc4cccc(F)c4)C[C@@H]32)C(=O)N1`, the cytotoxicity at 10 µM was -69.4%.

Turning to `Cn1cnc(CN2Cc3nccn3CC2c2ccccc2)c1` (stereo unspecified), the cytotoxicity at 10 µM worked out at 2.98%.

Regarding `CC(c1nnc(-c2cccs2)o1)N1CCn2c(nnc2C2CC2)C1` (stereo unspecified), the cytotoxicity at 10 µM amounted to 17.7%.

On to `CCc1nc2n(n1)CC(Nc1ccnc(-c3ccccc3)n1)CC2` (stereo unspecified), for which the cytotoxicity at 10 µM is -11.7%.

As for `CC(=O)NCCNC(=O)CN1CCN(Cc2nccn2C)C(C)C1` (stereo unspecified), the cytotoxicity at 10 µM is -6.73%.

For the compound `CN(C(=O)Cn1nc(-c2ccc(F)cc2)oc1=O)c1ccccc1`, the cytotoxicity at 10 µM is -0.267%.

Consider `Cc1cc(CN(C)C(=O)NC2CCN(C3CC3)CC2)no1`, for which the cytotoxicity at 10 µM was -3.6%.

With `COC(=O)COc1ccc(-c2noc(C3CCCO3)n2)cc1` (stereo unspecified), the cytotoxicity at 10 µM amounted to 1.07%.

As to `Cc1cc(C)c2ncn(CC(C)(C)CO)c(=O)c2c1`, the cytotoxicity at 10 µM was determined as 15.4%.

For `COC(=O)[C@H]1CN(C(=O)NC(C)C)CCN1C(=O)c1cccs1`, the cytotoxicity at 10 µM is -0.832%.

As to `CC(C)CN1CCNC(=O)C12CCN(S(=O)(=O)c1ccc(F)cc1)CC2`, the cytotoxicity at 10 µM is -3.16%.

`CCc1nccn1C1CCCN(C(=O)c2ccc3c(c2)OCCO3)C1` (stereo unspecified): the cytotoxicity at 10 µM is -11.8%.

`CN(C)Cc1cc(=O)n2c(n1)CN(Cc1ccco1)CCC2`: the cytotoxicity at 10 µM amounted to 7.07%.

Regarding `CCNC(=O)Nc1ccc(N2CCC(OC)CC2)c(C(F)(F)F)c1`, the cytotoxicity at 10 µM was 20.4%.

With `CCN(CC)c1ncc(CNC2CCc3ncnn3C2)s1` (stereo unspecified), the cytotoxicity at 10 µM was -1.06%.

For the compound `O=C(C1=CCCC1)N1CCO[C@H]2[C@@H](OCC3CC3)CC[C@@H]21`, the cytotoxicity at 10 µM was -5.66%.

In the case of `Cc1ccc(CNCc2c(C)nn(C)c2N(C)C)cn1`, the cytotoxicity at 10 µM was 4.65%.

In the case of `CCc1nnc(Nc2cccc(C3CCN(C)CC3)n2)s1`, the cytotoxicity at 10 µM was -28.6%.

Regarding `COc1ccc(CC(=O)N(C)Cc2nnc3ccccn23)cc1`, the cytotoxicity at 10 µM was 5.44%.

In the case of `Cc1cccnc1NC(=O)C1CCCN(c2cccc(C(F)(F)F)n2)C1` (stereo unspecified), the cytotoxicity at 10 µM came to 4.95%.

For `CC1=Nc2c(c(=O)[nH]n2C2CCCCC2)C(c2cccnc2)S1` (stereo unspecified), the cytotoxicity at 10 µM is 6.72%.

In the case of `Cc1nc(-c2cc(C(=O)N3CCN(C)CC3)c3ccccn23)cn1C`, the cytotoxicity at 10 µM worked out at 8.73%.

Take `O=C1NCC[C@]12CN(Cc1ccco1)C[C@H]2c1ccccc1`: the cytotoxicity at 10 µM was -139%.

As to `O=C(NCc1cccnc1)[C@H]1CN2CCC1C[C@@H]2Cn1cc(CO)nn1` (stereo partly specified), the cytotoxicity at 10 µM is -0.843%.

Regarding `c1ccc(-c2nnc([C@H]3CCN(C4CCC4)C3)o2)cc1`, the cytotoxicity at 10 µM was found to be 1.74%.

For `CCCOc1ccc2ccccc2c1CN1CC[C@@]2(O)CCNC[C@H]2C1`, the cytotoxicity at 10 µM is -148%.

With `c1ccc(-c2nc(CCNCc3ccncc3)co2)cc1`, the cytotoxicity at 10 µM stood at 6.07%.

As to `O=C(Nc1nncs1)c1ccc(-n2cnnn2)cc1`, the cytotoxicity at 10 µM stood at 5.25%.

For the compound `C1CCC(c2nn3c(C4CCCO4)nnc3s2)C1` (stereo unspecified), the cytotoxicity at 10 µM is 8.51%.

(Values after ChEMBL document CHEMBL4513216, “Probing the Open Global Health Chemical Diversity Library for Multistage-Active Starting Points for Next-Generation Antimalarials” (ACS Infect Dis, 2020).)
